Experimental data published in article PMC3498903 (Journal of medicinal chemistry, 2012).
“Also recorded” adds a separate entry of the source. Where a name gives a salt, the structure may show the parent alone. Read-outs that look alike come from different tables or passages of the source.

What was measured:
[1] = test system: HFF cells; test: In vitro toxicity assay on HFF host cells; format: cell-based, human; conditions: HFF used as host cells in the parasite assay
[2] = test system: P. falciparum TM91-C235; test: Malaria SYBR Green I-based fluorescence; format: cell-based, Plasmodium falciparum; conditions: for efficacy against TM91-C235 compared with D6: comparison of IC50 values of the two strains; for IC50: Plasmodium falciparum, 72 h
[3] = test system: RH-YFP tachyzoites; test: Determination of static or cidal effects on RH-YFP tachyzoites; format: cell-based, Toxoplasma gondii; conditions: 1 μM; for static or cidal effect: Conditions A-D, growth assessed at days 11, 17, 25; for duration of treatment giving a cidal effect: compound removed after treatment
[4] = test system: mice; test: In vivo toxicity in uninfected mice dosed orally; conditions: for Day of Death: Challenge None, B7 mice; for toxic effects on oral dosing (survival, well-being criteria): gavage daily for nine days, 100mg/kg
[5] = test system: T. gondii Me-49 oocysts; test: Mouse model of T. gondii oocyst infection, ME49 oocysts; format: in vivo, Toxoplasma gondii; conditions: 25 or 100 mg/kg, versus untreated infected mice
How it was run: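 […] female mice (~25 g), 5 per group. Each mouse received test compound at 100 or 25 mg/kg (2.5 or […], 1.0 mL) by oral gavage in 1% DMSO/5% PEG 400/94% of 0.5% CMC, with or without 100 acid-sporulated, NaOH-neutralised ME49 oocysts orally. Controls were compound-only and oocyst-only groups. Mice were observed daily for survival. Infection was confirmed by tachyzoites in tissue smears.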

[6] = test system: T. gondii tachyzoites; test: In vitro inhibition of T. gondii tachyzoites; format: cell-based, Toxoplasma gondii; conditions: for activity against T. gondii tachyzoites in words: in vitro, only MIC50 ≤ 1 μM considered active; for MIC50 / MIC90: T. gondii tachyzoites in vitro
[7] = Hydrolytic stability on incubation in THF and buffer; conditions: mixture of THF and buffer (pH 7.4 or pH 8.5); data not shown
[8] = test system: THdhxgTRP tachyzoites transfected with pLK47; test: Insertional mutagenesis experiments: selection of resistant mutants; format: cell-based, Toxoplasma gondii; conditions: prolonged incubation (six weeks); data not shown
[9] = test system: P. falciparum D6 (CDC/Sierra Leone); test: Malaria SYBR Green I-based fluorescence; format: cell-based; conditions: Plasmodium falciparum, D6, 72 h, read-out: D6 IC50
[10] = test system: T. gondii TgGoatUS4 oocysts; test: Mouse model of T. gondii oocyst infection, TgGoatUS4 oocysts; format: in vivo, Toxoplasma gondii; conditions: 25 or 100 mg/kg, versus untreated infected mice
How it was run: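 Mice, 5 per group, were challenged orally with TgGoatUS4 oocysts that had been sporulated in 2% sulfuric acid and neutralised with 3.3% NaOH. Test compound was given at 100 or 25 mg/kg as a 1 mL suspension by oral gavage in 1% DMSO/5% PEG 400/94% of 0.5% CMC. Controls were compound-only and untreated infected mice. Survival was observed daily, with tachyzoites sought in tissue smears.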

CN(CC(=O)NN)C(=O)Oc1ccc(Cl)cc1C(=O)Nc1ccc([N+](=O)[O-])cc1Cl.Cl [Compound 14a, 4-chloro-2-((2-chloro-4-nitrophenyl)carbamoyl)phenyl (2-hydrazinyl-2-oxoethyl)(methyl) carbamate hydrochloride]
Toxicity [1]: >1000 nM
efficacy against TM91-C235 compared with D6 [2]: equally effective
static or cidal effect [3]: cidal
duration of treatment giving a cidal effect [3]: cidal effect after ten days of treatment
Day of Death ([4]; 25 mg/kg oral gavage): None
Day of Death ([4]; 100 mg/kg oral gavage): None
toxic effects on oral dosing (survival, well-being criteria) [4]: all mice were alive and appeared healthy
increased survival [5]: 1 days

CN1CCN(C(=O)Oc2ccc(Cl)cc2C(=O)Nc2ccc([N+](=O)[O-])cc2Cl)CC1 [Compound 7d, 4-chloro-2-((2-chloro-4-nitrophenyl)carbamoyl)phenyl 4-methylpiperazine-1-carboxylate]
activity against T. gondii tachyzoites in words [6]: modest activity; also recorded: devoid of activity
stability against hydrolysis [7]: much more stable against hydrolysis

O=C(Nc1cccc(OC(F)F)c1)c1cc(Cl)ccc1O [Compound 3z, 5-chloro-N-(3-(difluoromethoxy)phenyl)-2-hydroxybenzamide]
MIC50 [6]: >1 µM
MIC90 [6]: >1 µM

COc1ccc(NC(=O)c2cc(Cl)ccc2O)cc1OC [Compound 3v, 5-chloro-N-(3,4-dimethoxyphenyl)-2-hydroxybenzamide]
activity against T. gondii tachyzoites in words [6]: devoid of activity

O=C(Nc1cc(C(F)(F)F)cc(C(F)(F)F)c1)c1cc(Cl)ccc1O [Compound 3j]
activity against T. gondii tachyzoites in words [6]: promising activity
Toxicity [1]: >1000 nM
efficacy against TM91-C235 compared with D6 [2]: equally effective
static or cidal effect [3]: parasitocidal; also recorded: cidal
duration of treatment giving a cidal effect [3]: cidal effect after four days of treatment
growth of insertional mutant parasites in the presence of compound [8]: No parasite growth

5-chloro-N-(3-cyano-4-fluorophenyl)-2-hydroxybenzamide [Compound 3t]
MIC50 [6]: >1 µM
MIC90 [6]: >1 µM

O=C(Nc1ccc([N+](=O)[O-])cc1Cl)c1cc(Cl)ccc1OC(=O)N1CCOCC1 [Compound 7c, 4-chloro-2-((2-chloro-4-nitrophenyl)carbamoyl)phenyl morpholine-4-carboxylate]
activity against T. gondii tachyzoites in words [6]: devoid of activity
stability against hydrolysis [7]: much more stable against hydrolysis

CC(C)(C)c1cccc(NC(=O)c2cc(Cl)ccc2O)c1 [Compound 3i, N-(3-tert-butylphenyl)-5-chloro-2-hydroxybenzamide]
activity against T. gondii tachyzoites in words [6]: much more active than 3l
Toxicity [1]: >1000 nM
IC50 ([2]; read-out: C235 IC50, multi-drug resistant strain TM91-C235, 72 hours): > 6500 nM
efficacy against TM91-C235 compared with D6 [2]: two-fold higher IC50
static or cidal effect [3]: parasitostatic; also recorded: static effect
growth of insertional mutant parasites in the presence of compound [8]: No parasite growth

5-chloro-2-hydroxy-N-(3,4,5-trimethoxyphenyl)benzamide [Compound 3q]
MIC50 [6]: >1 µM
MIC90 [6]: >1 µM
activity against T. gondii tachyzoites in words [6]: devoid of activity; also recorded: inactive

N-(2,4-difluorophenyl)-5-chloro-2-hydroxybenzamide [Compound 3o]
MIC50 [6]: >1 µM
MIC90 [6]: >1 µM
activity against T. gondii tachyzoites in words [6]: inactive

Nc1ccc(NC(=O)c2cc(Cl)ccc2O)c(Cl)c1 [Compound 5, N-(4-amino-2-chlorophenyl)-5-chloro-2-hydroxybenzamide hydrochloride]
activity against T. gondii tachyzoites in words [6]: all activity was lost; also recorded: destroyed

CCN(CC)CCCC(C)Nc1ccnc2cc(Cl)ccc12 (stereo not drawn) [Chloroquine, reference compound]
IC50 [9]: 7 nM
IC50 ([2]; read-out: C235 IC50): 89 nM

5-chloro-2-hydroxy-N-(5-methoxy-2-methylphenyl)benzamide [Compound 3x]
MIC50 [6]: >1 µM
MIC90 [6]: >1 µM

N-(2,3-dihydrobenzo[b][1,4]dioxin-6-yl)-2-hydroxybenzamide [Compound 3ab]
MIC50 [6]: >1 µM
MIC90 [6]: >1 µM
activity against T. gondii tachyzoites in words [6]: devoid of activity; also recorded: inactive

O=C(Oc1ccc(Cl)cc1C(=O)Nc1ccc([N+](=O)[O-])cc1Cl)c1ccccc1 [Compound 7a, 4-chloro-2-((2-chloro-4-nitrophenyl)carbamoyl)phenyl benzoate]
activity against T. gondii tachyzoites in words [6]: apparent increase in potency over 4
Toxicity [1]: >1000 nM
efficacy against TM91-C235 compared with D6 [2]: equally effective
static or cidal effect [3]: parasitocidal; also recorded: cidal
duration of treatment giving a cidal effect [3]: cidal effect after four days of treatment
growth of insertional mutant parasites in the presence of compound [8]: No parasite growth
stability against hydrolysis [7]: hydrolytically labile

O=C(Nc1ccc([N+](=O)[O-])cc1Cl)c1ccccc1O [Compound 3k, N-(2-chloro-4-nitrophenyl)-2-hydroxybenzamide]
activity against T. gondii tachyzoites in words [6]: eliminated activity altogether

N-(2-chloro-5-nitrophenyl)-5-methyl-2-hydroxybenzamide [Compound 3m]
activity against T. gondii tachyzoites in words [6]: decreased potency; also recorded: inactive; also recorded: about one-half as active as 4

COC(=O)[C@@H]1CCCN1C(=O)Oc1ccc(Cl)cc1C(=O)Nc1ccc([N+](=O)[O-])cc1Cl [Compound 7b, (S)-1-(4-chloro-2-((2-chloro-4-nitrophenyl)carbamoyl)phenyl) 2-methyl pyrrolidine-1,2-dicarboxylate]
stability against hydrolysis [7]: much more stable against hydrolysis

2-((2,4-bis(trifluoromethyl)phenyl)carbamoyl)-4-chlorophenyl(2-hydrazinyl-2-oxoethyl) (methyl)carbamate hydrochloride [Compound 14b]
Toxicity [1]: >1000 nM
Day of Death ([4]; 25 mg/kg oral gavage): None
Day of Death ([4]; 100 mg/kg oral gavage): None
toxic effects on oral dosing (survival, well-being criteria) [4]: all mice were alive and appeared healthy
increased survival [10]: 1 days
growth of insertional mutant parasites in the presence of compound [8]: No parasite growth

N-(2,4-dichlorophenyl)-5-chloro-2-hydroxybenzamide [Compound 3n]
activity against T. gondii tachyzoites in words [6]: slight activity; also recorded: active
